Test system: Fibroblast
Assay: Multiplex assay against human fibroblast
Assay type: toxicity, cell-based
In short: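 With compound added, live cells were imaged on a CQ1 microscope at 37°C and 5% CO2; staining with Hoechst33342, BioTracker Green Microtubule Cytoskeleton Dye, MitoTracker Red and Annexin V Alexa Fluor 680 had been done at seeding. The CellPathfinder machine-learning gating scheme split cells into Hoechst high-intensity objects or normal cells, normal cells into healthy, pyknosed or fragmented nuclei, and pyknosed cells into mitotic or apoptotic. The tubulin, mitochondrial-mass and membrane-permeability phenotypes are per cents of healthy-nucleus cells.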

[1] = 12 h, 1 µM, compound concentration 1 uM, replicate 1
[2] = 12 h, 1 µM, compound concentration 1 uM, replicate 2
[3] = 12 h, 10 µM, compound concentration 10 uM, replicate 1
[4] = 12 h, 10 µM, compound concentration 10 uM, replicate 2
[5] = 24 h, 1 µM, compound concentration 1 uM, replicate 1
[6] = 24 h, 1 µM, compound concentration 1 uM, replicate 2
[7] = 24 h, 10 µM, compound concentration 10 uM, replicate 1
[8] = 24 h, 10 µM, compound concentration 10 uM, replicate 2
[9] = 48 h, 1 µM, compound concentration 1 uM, replicate 1
[10] = 48 h, 1 µM, compound concentration 1 uM, replicate 2
[11] = 48 h, 10 µM, compound concentration 10 uM, replicate 1
[12] = 48 h, 10 µM, compound concentration 10 uM, replicate 2

## CC(C)(C)NC[C@H](O)COc1nsnc1N1CCOCC1 [TIMOLOL]
[1]
  Population Apoptotic (%): 71%
  Population Fragmented Nuclei (%): 22%
  Population Healthy Nuclei (%): 51%
  Population Hoechst High Intensity Objects (%): 14%
  Population Membrane Permeable-Phenotype (%): 14%
  Population Mitochondria Different-Phenotype (%): 1%
  Population Mitotic Cells (%): 28%
  Population Normal (%): 85%
  Population Pyknosed Nuclei (%): 25%
  Population Tubulin-Different-Phenotype (%): 25%
[2]
  Population Apoptotic (%): 100%
  Population Fragmented Nuclei (%): 5%
  Population Healthy Nuclei (%): 88%
  Population Hoechst High Intensity Objects (%): 8%
  Population Membrane Permeable-Phenotype (%): 8%
  Population Mitochondria Different-Phenotype (%): 11%
  Population Mitotic Cells (%): 0%
  Population Normal (%): 92%
  Population Pyknosed Nuclei (%): 5%
  Population Tubulin-Different-Phenotype (%): 18%
[3]
  Population Apoptotic (%): 60%
  Population Fragmented Nuclei (%): 28%
  Population Healthy Nuclei (%): 40%
  Population Hoechst High Intensity Objects (%): 14%
  Population Membrane Permeable-Phenotype (%): 33%
  Population Mitochondria Different-Phenotype (%): 0%
  Population Mitotic Cells (%): 39%
  Population Normal (%): 85%
  Population Pyknosed Nuclei (%): 31%
  Population Tubulin-Different-Phenotype (%): 47%
  Total Cell Count: 105
[4]
  Population Apoptotic (%): 33%
  Population Fragmented Nuclei (%): 8%
  Population Healthy Nuclei (%): 79%
  Population Hoechst High Intensity Objects (%): 3%
  Population Membrane Permeable-Phenotype (%): 4%
  Population Mitochondria Different-Phenotype (%): 7%
  Population Mitotic Cells (%): 66%
  Population Normal (%): 96%
  Population Pyknosed Nuclei (%): 11%
  Population Tubulin-Different-Phenotype (%): 4%
[5]
  Population Apoptotic (%): 60%
  Population Fragmented Nuclei (%): 19%
  Population Healthy Nuclei (%): 53%
  Population Hoechst High Intensity Objects (%): 12%
  Population Membrane Permeable-Phenotype (%): 26%
  Population Mitochondria Different-Phenotype (%): 0%
  Population Mitotic Cells (%): 39%
  Population Normal (%): 87%
  Population Pyknosed Nuclei (%): 27%
  Population Tubulin-Different-Phenotype (%): 30%
[6]
  Population Apoptotic (%): 50%
  Population Fragmented Nuclei (%): 11%
  Population Healthy Nuclei (%): 81%
  Population Hoechst High Intensity Objects (%): 5%
  Population Membrane Permeable-Phenotype (%): 2%
  Population Mitochondria Different-Phenotype (%): 18%
  Population Mitotic Cells (%): 50%
  Population Normal (%): 94%
  Population Pyknosed Nuclei (%): 6%
  Population Tubulin-Different-Phenotype (%): 21%
[7]
  Population Apoptotic (%): 65%
  Population Fragmented Nuclei (%): 22%
  Population Healthy Nuclei (%): 49%
  Population Hoechst High Intensity Objects (%): 16%
  Population Membrane Permeable-Phenotype (%): 58%
  Population Mitochondria Different-Phenotype (%): 2%
  Population Mitotic Cells (%): 34%
  Population Normal (%): 83%
  Population Pyknosed Nuclei (%): 27%
  Population Tubulin-Different-Phenotype (%): 58%
  Total Cell Count: 99
[8]
  Population Apoptotic (%): 41%
  Population Fragmented Nuclei (%): 7%
  Population Healthy Nuclei (%): 81%
  Population Hoechst High Intensity Objects (%): 2%
  Population Membrane Permeable-Phenotype (%): 3%
  Population Mitochondria Different-Phenotype (%): 5%
  Population Mitotic Cells (%): 58%
  Population Normal (%): 97%
  Population Pyknosed Nuclei (%): 11%
  Population Tubulin-Different-Phenotype (%): 4%
[9]
  Population Apoptotic (%): 64%
  Population Fragmented Nuclei (%): 29%
  Population Healthy Nuclei (%): 53%
  Population Hoechst High Intensity Objects (%): 10%
  Population Membrane Permeable-Phenotype (%): 22%
  Population Mitochondria Different-Phenotype (%): 2%
  Population Mitotic Cells (%): 35%
  Population Normal (%): 89%
  Population Pyknosed Nuclei (%): 16%
  Population Tubulin-Different-Phenotype (%): 34%
[10]
  Population Apoptotic (%): 33%
  Population Fragmented Nuclei (%): 12%
  Population Healthy Nuclei (%): 84%
  Population Hoechst High Intensity Objects (%): 15%
  Population Membrane Permeable-Phenotype (%): 14%
  Population Mitochondria Different-Phenotype (%): 1%
  Population Mitotic Cells (%): 66%
  Population Normal (%): 84%
  Population Pyknosed Nuclei (%): 3%
  Population Tubulin-Different-Phenotype (%): 23%
  Total Cell Count: 106
[11]
  Population Apoptotic (%): 47%
  Population Fragmented Nuclei (%): 34%
  Population Healthy Nuclei (%): 45%
  Population Hoechst High Intensity Objects (%): 16%
  Population Membrane Permeable-Phenotype (%): 51%
  Population Mitochondria Different-Phenotype (%): 0%
  Population Mitotic Cells (%): 52%
  Population Normal (%): 83%
  Population Pyknosed Nuclei (%): 19%
  Population Tubulin-Different-Phenotype (%): 42%
  Total Cell Count: 118
[12]
  Population Apoptotic (%): 33%
  Population Fragmented Nuclei (%): 16%
  Population Healthy Nuclei (%): 77%
  Population Hoechst High Intensity Objects (%): 9%
  Population Membrane Permeable-Phenotype (%): 8%
  Population Mitochondria Different-Phenotype (%): 2%
  Population Mitotic Cells (%): 66%
  Population Normal (%): 90%
  Population Pyknosed Nuclei (%): 5%
  Population Tubulin-Different-Phenotype (%): 29%

## O=c1cc(N2CCOCC2)oc2c(-c3cccc4c3sc3ccccc34)cccc12
[1]
  Population Apoptotic (%): 65%
  Population Fragmented Nuclei (%): 23%
  Population Healthy Nuclei (%): 44%
  Population Hoechst High Intensity Objects (%): 13%
  Population Membrane Permeable-Phenotype (%): 32%
  Population Mitochondria Different-Phenotype (%): 5%
  Population Mitotic Cells (%): 34%
  Population Normal (%): 86%
  Population Pyknosed Nuclei (%): 32%
  Population Tubulin-Different-Phenotype (%): 36%
  Total Cell Count: 136
[2]
  Population Apoptotic (%): 100%
  Population Fragmented Nuclei (%): 15%
  Population Healthy Nuclei (%): 77%
  Population Hoechst High Intensity Objects (%): 10%
  Population Membrane Permeable-Phenotype (%): 2%
  Population Mitochondria Different-Phenotype (%): 6%
  Population Mitotic Cells (%): 0%
  Population Normal (%): 90%
  Population Pyknosed Nuclei (%): 6%
  Population Tubulin-Different-Phenotype (%): 14%
  Total Cell Count: 79
[3]
  Population Apoptotic (%): 61%
  Population Fragmented Nuclei (%): 35%
  Population Healthy Nuclei (%): 28%
  Population Hoechst High Intensity Objects (%): 13%
  Population Membrane Permeable-Phenotype (%): 30%
  Population Mitochondria Different-Phenotype (%): 28%
  Population Mitotic Cells (%): 38%
  Population Normal (%): 86%
  Population Pyknosed Nuclei (%): 36%
  Population Tubulin-Different-Phenotype (%): 95%
  Total Cell Count: 171
[4]
  Population Apoptotic (%): 31%
  Population Fragmented Nuclei (%): 19%
  Population Healthy Nuclei (%): 45%
  Population Hoechst High Intensity Objects (%): 16%
  Population Membrane Permeable-Phenotype (%): 23%
  Population Mitochondria Different-Phenotype (%): 90%
  Population Mitotic Cells (%): 68%
  Population Normal (%): 83%
  Population Pyknosed Nuclei (%): 34%
  Total Cell Count: 70
[5]
  Population Apoptotic (%): 57%
  Population Fragmented Nuclei (%): 19%
  Population Healthy Nuclei (%): 60%
  Population Hoechst High Intensity Objects (%): 9%
  Population Membrane Permeable-Phenotype (%): 31%
  Population Mitochondria Different-Phenotype (%): 2%
  Population Mitotic Cells (%): 42%
  Population Normal (%): 90%
  Population Pyknosed Nuclei (%): 20%
  Population Tubulin-Different-Phenotype (%): 39%
  Total Cell Count: 151
[6]
  Population Apoptotic (%): 60%
  Population Fragmented Nuclei (%): 11%
  Population Healthy Nuclei (%): 82%
  Population Hoechst High Intensity Objects (%): 6%
  Population Membrane Permeable-Phenotype (%): 9%
  Population Mitochondria Different-Phenotype (%): 9%
  Population Mitotic Cells (%): 40%
  Population Normal (%): 93%
  Population Pyknosed Nuclei (%): 6%
  Population Tubulin-Different-Phenotype (%): 15%
  Total Cell Count: 86
[7]
  Population Apoptotic (%): 77%
  Population Fragmented Nuclei (%): 28%
  Population Healthy Nuclei (%): 45%
  Population Hoechst High Intensity Objects (%): 14%
  Population Membrane Permeable-Phenotype (%): 19%
  Population Mitochondria Different-Phenotype (%): 40%
  Population Mitotic Cells (%): 22%
  Population Normal (%): 85%
  Population Pyknosed Nuclei (%): 26%
  Population Tubulin-Different-Phenotype (%): 95%
  Total Cell Count: 160
[8]
  Population Apoptotic (%): 66%
  Population Fragmented Nuclei (%): 14%
  Population Healthy Nuclei (%): 21%
  Population Hoechst High Intensity Objects (%): 6%
  Population Membrane Permeable-Phenotype (%): 50%
  Population Mitochondria Different-Phenotype (%): 70%
  Population Mitotic Cells (%): 33%
  Population Normal (%): 94%
  Population Pyknosed Nuclei (%): 63%
  Population Tubulin-Different-Phenotype (%): 70%
  Total Cell Count: 86
[9]
  Population Apoptotic (%): 60%
  Population Fragmented Nuclei (%): 33%
  Population Healthy Nuclei (%): 56%
  Population Hoechst High Intensity Objects (%): 11%
  Population Membrane Permeable-Phenotype (%): 21%
  Population Mitochondria Different-Phenotype (%): 7%
  Population Mitotic Cells (%): 40%
  Population Normal (%): 88%
  Population Pyknosed Nuclei (%): 10%
  Population Tubulin-Different-Phenotype (%): 27%
  Total Cell Count: 167
[10]
  Population Apoptotic (%): 50%
  Population Fragmented Nuclei (%): 18%
  Population Healthy Nuclei (%): 76%
  Population Hoechst High Intensity Objects (%): 6%
  Population Membrane Permeable-Phenotype (%): 17%
  Population Mitochondria Different-Phenotype (%): 2%
  Population Mitotic Cells (%): 50%
  Population Normal (%): 93%
  Population Pyknosed Nuclei (%): 4%
  Population Tubulin-Different-Phenotype (%): 24%
  Total Cell Count: 97
[11]
  Population Apoptotic (%): 68%
  Population Fragmented Nuclei (%): 51%
  Population Healthy Nuclei (%): 23%
  Population Hoechst High Intensity Objects (%): 12%
  Population Membrane Permeable-Phenotype (%): 17%
  Population Mitochondria Different-Phenotype (%): 37%
  Population Mitotic Cells (%): 31%
  Population Normal (%): 87%
  Population Pyknosed Nuclei (%): 25%
  Population Tubulin-Different-Phenotype (%): 80%
  Total Cell Count: 173
[12]
  Population Apoptotic (%): 64%
  Population Fragmented Nuclei (%): 27%
  Population Healthy Nuclei (%): 55%
  Population Hoechst High Intensity Objects (%): 10%
  Population Membrane Permeable-Phenotype (%): 6%
  Population Mitochondria Different-Phenotype (%): 48%
  Population Mitotic Cells (%): 35%
  Population Normal (%): 90%
  Population Pyknosed Nuclei (%): 17%
  Population Tubulin-Different-Phenotype (%): 88%
  Total Cell Count: 90
